Legend:
[1] = target: hERG (KCNH2) (Homo sapiens, UniProt Q12809); assay: Displacement of [35S]-MK0499 from human ERG receptor expressed in HEK293 cells at 10 uM; format: cell-based; settings: HEK293 cells expressing human ERG, probe [35S]-MK0499
How it was run: (§1)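 Binding assay measuring displacement of radiolabelled ligand (35S-MK-0499 for hERG; 3H-diltiazem for Cav1.2); % inhibition at 10 µM test compound.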

[2] = target: T1, Sodium channel protein type 9 subunit alpha (Homo sapiens, UniProt Q15858); assay: Blockade of human Nav1.7 by FRET assay
T1 sequence (Q15858 whole entry): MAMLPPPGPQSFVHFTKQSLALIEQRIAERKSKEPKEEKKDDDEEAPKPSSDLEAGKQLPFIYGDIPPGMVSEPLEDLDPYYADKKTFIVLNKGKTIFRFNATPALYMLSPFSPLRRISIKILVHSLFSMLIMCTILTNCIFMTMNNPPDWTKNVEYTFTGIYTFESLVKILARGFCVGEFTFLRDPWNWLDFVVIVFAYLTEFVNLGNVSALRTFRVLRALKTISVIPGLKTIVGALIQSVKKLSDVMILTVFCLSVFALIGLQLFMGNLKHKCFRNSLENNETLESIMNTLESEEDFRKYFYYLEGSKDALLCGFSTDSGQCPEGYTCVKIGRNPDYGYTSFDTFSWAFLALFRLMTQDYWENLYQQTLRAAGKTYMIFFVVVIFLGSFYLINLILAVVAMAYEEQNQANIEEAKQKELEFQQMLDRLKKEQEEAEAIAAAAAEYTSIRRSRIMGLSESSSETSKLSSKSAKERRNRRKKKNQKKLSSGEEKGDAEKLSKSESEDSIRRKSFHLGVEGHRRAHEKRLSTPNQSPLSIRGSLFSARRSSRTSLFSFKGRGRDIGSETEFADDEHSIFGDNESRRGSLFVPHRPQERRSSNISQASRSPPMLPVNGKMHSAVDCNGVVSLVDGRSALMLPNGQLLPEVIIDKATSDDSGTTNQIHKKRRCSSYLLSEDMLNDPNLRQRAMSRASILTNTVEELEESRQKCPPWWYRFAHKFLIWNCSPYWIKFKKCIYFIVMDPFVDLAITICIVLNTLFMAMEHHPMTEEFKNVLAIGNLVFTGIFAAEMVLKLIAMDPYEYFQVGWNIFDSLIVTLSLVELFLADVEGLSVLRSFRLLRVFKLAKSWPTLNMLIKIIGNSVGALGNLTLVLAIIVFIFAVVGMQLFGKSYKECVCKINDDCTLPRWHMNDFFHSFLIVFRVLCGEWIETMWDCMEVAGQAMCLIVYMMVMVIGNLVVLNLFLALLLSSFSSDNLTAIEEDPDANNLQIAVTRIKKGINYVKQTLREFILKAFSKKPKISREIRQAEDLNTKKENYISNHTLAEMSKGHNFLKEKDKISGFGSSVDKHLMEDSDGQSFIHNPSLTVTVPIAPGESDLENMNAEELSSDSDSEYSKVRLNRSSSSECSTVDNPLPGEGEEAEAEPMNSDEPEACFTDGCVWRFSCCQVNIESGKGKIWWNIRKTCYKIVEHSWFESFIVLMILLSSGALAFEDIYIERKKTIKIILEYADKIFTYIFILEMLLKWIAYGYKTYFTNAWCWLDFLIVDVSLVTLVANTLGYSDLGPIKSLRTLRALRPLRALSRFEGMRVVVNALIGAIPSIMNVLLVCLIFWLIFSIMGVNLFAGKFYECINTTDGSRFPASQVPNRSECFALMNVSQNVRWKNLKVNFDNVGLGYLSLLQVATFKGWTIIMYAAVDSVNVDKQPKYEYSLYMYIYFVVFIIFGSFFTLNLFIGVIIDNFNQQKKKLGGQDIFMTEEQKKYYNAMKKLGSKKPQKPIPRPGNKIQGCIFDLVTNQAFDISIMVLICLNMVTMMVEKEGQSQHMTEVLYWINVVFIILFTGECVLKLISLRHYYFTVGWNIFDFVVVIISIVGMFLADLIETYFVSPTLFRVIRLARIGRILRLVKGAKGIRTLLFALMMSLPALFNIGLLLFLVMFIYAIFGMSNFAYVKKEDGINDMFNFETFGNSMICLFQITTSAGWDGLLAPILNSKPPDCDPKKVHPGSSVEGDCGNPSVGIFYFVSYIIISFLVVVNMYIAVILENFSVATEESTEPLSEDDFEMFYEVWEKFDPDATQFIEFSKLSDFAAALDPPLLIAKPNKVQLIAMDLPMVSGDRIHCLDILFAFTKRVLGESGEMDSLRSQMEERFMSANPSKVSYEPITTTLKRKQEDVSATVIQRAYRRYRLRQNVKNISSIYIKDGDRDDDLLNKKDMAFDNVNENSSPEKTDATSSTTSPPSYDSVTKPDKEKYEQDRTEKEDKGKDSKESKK
How it was run: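 Functional membrane-potential assay of channel block on human Nav1.7; read-out is FRET between two membrane-associated dyes; IC50 in nM.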

[3] = target: Cav1.2 (L-type calcium channel subunit alpha-1C) (Homo sapiens, UniProt Q13936); assay: Displacement of [3H]diltiazem from human Cav1.2 expressed in HEK293 cells at 10 uM; format: cell-based; settings: HEK293 cells expressing human Cav1.2, probe [3H]diltiazem; how it was run: as §1
[4] = Bioavailability in rat at 3.0 mg/kg, po; format: ADME, organism-based; settings: in vivo
[5] = Cmax in rat at 1.0 mg/kg, iv or 3.0 mg/kg, po; format: ADME, organism-based; settings: in vivo
[6] = Half life in rat at 1.0 mg/kg, iv or 3.0 mg/kg, po; format: ADME, organism-based; settings: in vivo
[7] = Plasma clearance in rat at 1.0 mg/kg, iv or 3.0 mg/kg, po; format: ADME, organism-based
[8] = target: Voltage-dependent L-type calcium channel subunit alpha-1C (Homo sapiens, UniProt Q13936); assay: Displacement of [3H]diltiazem from human Cav1.2 expressed in HEK293 cells; format: cell-based
How it was run: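 Cav1.2 binding assay measuring displacement of 3H-diltiazem.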

[9] = tested on: Rattus norvegicus; assay: Blockade of spontaneous neuronal firing in rat peripheral axotomy model at 2 mg/kg, iv after 30 mins; format: functional; settings: 0.5 h
How it was run: (§2)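 Iv infusion given after baseline spontaneous firing frequency was established; firing frequency then recorded for 60 min post-dose, with % inhibition at 10, 30 and 60 min; n = 6.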

[10] = tested on: Rattus norvegicus; assay: Blockade of spontaneous neuronal firing in rat peripheral axotomy model at 2 mg/kg, iv after 10 mins; format: functional; how it was run: as §2
[11] = target: T1, Sodium channel protein type 9 subunit alpha; assay: Binding affinity at human inactive state Nav1.7 by whole cell electrophysiology
[12] = Plasma clearance in dog at 0.38 mg/kg, iv or 1.5 mg/kg, po; format: ADME, organism-based, Canis lupus familiaris
[13] = tested on: Rattus norvegicus; assay: Reversal of allodynia in rat spinal nerve ligation model at 10 mg/kg, po after 4 hrs; format: functional
How it was run: (§3)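 L5 spinal nerve ligated and transected in rats to induce neuropathy; tactile allodynia measured with calibrated Von Frey filaments before and 1 week after surgery. Rats with significant allodynia were dosed orally and % reversal of allodynia determined at 2 and 4 h post-dose; n = 8.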

[14] = Bioavailability in dog at 1.5 mg/kg, po; format: ADME, organism-based, Canis lupus familiaris; settings: in vivo
[15] = tested on: Rattus norvegicus; assay: Reversal of allodynia in rat spinal nerve ligation model at 10 mg/kg, po after 2 hrs; format: functional; how it was run: as §3
[16] = Half life in dog at 0.38 mg/kg, iv or 1.5 mg/kg, po; format: ADME, organism-based, Canis lupus familiaris; settings: in vivo
[17] = Cmax in dog at 0.38 mg/kg, iv or 1.5 mg/kg, po; format: ADME, organism-based, Canis lupus familiaris; settings: in vivo
[18] = tested on: Rattus norvegicus; assay: Blockade of spontaneous neuronal firing in rat peripheral axotomy model at 2 mg/kg, iv after 60 mins; format: functional; settings: 1 h; how it was run: as §2

Sequence of hERG (KCNH2) (Q12809 whole entry): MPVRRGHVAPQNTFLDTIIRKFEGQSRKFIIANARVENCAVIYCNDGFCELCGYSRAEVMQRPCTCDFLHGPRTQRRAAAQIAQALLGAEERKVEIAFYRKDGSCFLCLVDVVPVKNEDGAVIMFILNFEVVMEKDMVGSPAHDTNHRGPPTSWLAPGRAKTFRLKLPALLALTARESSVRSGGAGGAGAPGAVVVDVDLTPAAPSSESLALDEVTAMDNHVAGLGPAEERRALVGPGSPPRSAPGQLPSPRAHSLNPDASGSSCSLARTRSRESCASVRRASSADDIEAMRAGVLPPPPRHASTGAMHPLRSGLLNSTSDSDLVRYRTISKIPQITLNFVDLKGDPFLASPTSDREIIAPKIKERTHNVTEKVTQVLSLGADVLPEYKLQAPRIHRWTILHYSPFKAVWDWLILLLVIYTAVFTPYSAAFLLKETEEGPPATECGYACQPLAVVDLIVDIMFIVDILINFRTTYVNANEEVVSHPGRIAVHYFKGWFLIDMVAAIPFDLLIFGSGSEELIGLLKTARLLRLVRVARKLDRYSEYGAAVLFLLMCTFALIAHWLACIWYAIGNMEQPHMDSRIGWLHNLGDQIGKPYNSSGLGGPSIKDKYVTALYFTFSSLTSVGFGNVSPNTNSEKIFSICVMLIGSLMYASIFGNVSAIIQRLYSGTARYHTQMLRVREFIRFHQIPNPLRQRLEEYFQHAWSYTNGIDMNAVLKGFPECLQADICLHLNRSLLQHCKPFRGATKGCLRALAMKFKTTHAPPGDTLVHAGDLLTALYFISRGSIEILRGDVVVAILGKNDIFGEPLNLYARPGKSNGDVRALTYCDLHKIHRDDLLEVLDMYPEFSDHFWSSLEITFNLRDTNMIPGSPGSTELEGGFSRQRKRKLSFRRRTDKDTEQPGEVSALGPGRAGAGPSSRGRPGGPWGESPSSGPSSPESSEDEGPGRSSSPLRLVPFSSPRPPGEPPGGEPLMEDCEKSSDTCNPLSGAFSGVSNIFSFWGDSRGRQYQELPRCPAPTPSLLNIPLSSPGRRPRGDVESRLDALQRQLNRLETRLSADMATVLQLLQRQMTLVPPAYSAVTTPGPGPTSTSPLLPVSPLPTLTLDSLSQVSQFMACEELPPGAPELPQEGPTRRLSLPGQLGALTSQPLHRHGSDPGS

Structure (SMILES) | inhibition at 10 µM [1] | IC50 [2] | other results
CC(C)(C)OC(=O)N[C@H](Cc1ccccc1)C(=O)N[C@@H]1CCc2ccccc2N(CC2CC2)C1=O | 15% | 78 nM | –
CN1C(=O)[C@H](NC(=O)[C@@H](Cc2ccccc2)NS(=O)(=O)c2ccccc2)N=C(c2ccccc2)c2ccccc21 | – | > 1000 nM | –
CN1C(=O)[C@H](NC(=O)CCc2ccccc2)N=C(c2ccccc2)c2ccccc21 | – | > 1000 nM | –
CN1C(=O)[C@H](NC(=O)[C@@H](Cc2ccccc2)NC(=O)OCc2ccccc2)N=C(c2ccccc2)c2ccccc21 | – | 150 nM | –
CC(C)N1C(=O)[C@H](NC(=O)[C@@H](Cc2ccc(C(F)(F)F)cc2)NC(=O)OC(C)(C)C)CCc2ccccc21 | – | > 1000 nM | –
CC(C)N1C(=O)[C@H](NC(=O)[C@@H](Cc2ccc(F)cc2)NC(=O)OC(C)(C)C)CCc2ccccc21 | 0% | 98 nM | inhibition at 10 µM [3]: 0%
CN1C(=O)[C@H](NC(=O)[C@@H](Cc2ccccc2)NS(C)(=O)=O)N=C(c2ccccc2)c2ccccc21 | – | > 1000 nM | –
CN1C(=O)[C@H](NC(=O)[C@@H](Cc2ccccc2)NC(=O)C(C)(C)C)N=C(c2ccccc2)c2ccccc21 | – | 380 nM | –
CC(C)N1C(=O)[C@H](NC(=O)[C@@H](Cc2ccccc2F)NC(=O)OC(C)(C)C)CCc2ccccc21 | 8% | 44 nM | bioavailability [4]: 14%; Cmax [5]: 100 nM; half-life [6]: 1.5 h; clearance [7]: 41 mL/min/kg; inhibition at 10 µM [3]: 11%
CC(C)N1C(=O)[C@H](NC(=O)[C@@H](Cc2cccc(C(F)(F)F)c2)NC(=O)OC(C)(C)C)CCc2ccccc21 | 15% | 295 nM | inhibition at 10 µM [3]: 19%
CC(C)S(=O)(=O)N[C@H](Cc1ccccc1)C(=O)N[C@@H]1N=C(c2ccccc2)c2ccccc2N(C)C1=O | – | > 1000 nM | –
CN1C(=O)[C@H](NC(=O)[C@@H](CCc2ccccc2)NC(=O)OC(C)(C)C)N=C(c2ccccc2)c2ccccc21 | – | 238 nM | –
CN1C(=O)[C@H](NC(=O)[C@@H](CC2CCCCC2)NC(=O)OC(C)(C)C)N=C(c2ccccc2)c2ccccc21 | – | > 1000 nM | –
CN1C[C@H](NC(=O)[C@@H](Cc2ccccc2)NC(=O)OC(C)(C)C)CCc2ccccc21 | 28% | > 1000 nM | –
CN1C(=O)[C@H](NC(=O)[C@@H](Cc2cscn2)NC(=O)OC(C)(C)C)N=C(c2ccccc2)c2ccccc21 | – | 684 nM | –
CN1C(=O)[C@H](NC(=O)[C@@H](Cc2ccccc2)NC(=O)OC(C)(C)C)N=C(c2ccccc2)c2ccccc21 | – | 125 nM | –
CN1C(=O)[C@H](NC(=O)[C@H](NC(=O)OC(C)(C)C)c2ccccc2)N=C(c2ccccc2)c2ccccc21 | – | 375 nM | –
CN1C(=O)[C@H](NC(=O)[C@@H](Cc2ccccc2)NC(=O)OC(C)(C)C)CCc2ccccc21 | – | 192 nM | –
CC(C)N1C(=O)[C@H](NC(=O)[C@@H](Cc2c(F)cccc2F)NC(=O)OC(C)(C)C)CCc2ccccc21 | 4% | 14 nM | inhibition at 10 µM [3]: 36%
CC(C)N1C(=O)[C@H](NC(=O)[C@@H](Cc2cccc(F)c2C(F)(F)F)NC(=O)OC(C)(C)C)CCc2ccccc21 | 39% | 65 nM | inhibition at 10 µM [3]: 87%
CC(C)N1C(=O)[C@H](NC(=O)[C@@H](Cc2ccccc2)NC(=O)OC(C)(C)C)CCc2ccccc21 | 6% | 45 nM | –
CC(C)(C)OC(=O)N[C@H](Cc1ccccc1)C(=O)N[C@@H]1CCc2ccccc2N(CC(F)(F)F)C1=O | 16% | 150 nM | –

Structure (SMILES) | inhibition at 10 µM [1] | IC50 [2] | other results
CN1C(=O)[C@H](NC(=O)[C@@H](Cc2cccnc2)NC(=O)OC(C)(C)C)N=C(c2ccccc2)c2ccccc21 | – | 978 nM | –
CC(C)N1C(=O)[C@H](NC(=O)[C@@H](Cc2cccc(F)c2)NC(=O)OC(C)(C)C)CCc2ccccc21 | 8% | 9 nM | inhibition at 10 µM [3]: 0%
CC(C)N1C(=O)[C@@H](NC(=O)[C@@H](Cc2ccccc2OC(F)(F)F)NC(=O)OC(C)(C)C)CCc2ccccc21 | 20% | 32 nM | bioavailability [4]: 15%; Cmax [5]: 140 nM; half-life [6]: 2.1 h; clearance [7]: 55 mL/min/kg; IC50 [8]: 1730 nM
CC(C)N1C(=O)[C@H](NC(=O)[C@@H](Cc2ccccc2C(F)(F)F)NC(=O)OC(C)(C)C)CCc2ccccc21 | 34% | 137 nM | bioavailability [4]: 35%; Cmax [5]: 300 nM; half-life [6]: 2.1 h; clearance [7]: 50 mL/min/kg
CN1C(=O)[C@H](NC(=O)[C@@H](Cc2ccc(F)cc2)NC(=O)OC(C)(C)C)N=C(c2ccccc2)c2ccccc21 | – | 71 nM | –
COC(=O)N[C@H](Cc1ccccc1)C(=O)N[C@@H]1N=C(c2ccccc2)c2ccccc2N(C)C1=O | – | > 1000 nM | –
C[C@@H](NC(=O)OC(C)(C)C)C(=O)N[C@@H]1N=C(c2ccccc2)c2ccccc2N(C)C1=O | – | > 1000 nM | –
CC(C)N1C(=O)[C@H](NC(=O)[C@H](Cc2ccccc2OC(F)(F)F)NC(=O)OC(C)(C)C)CCc2ccccc21 | 0% | 214 nM | –
CN1C(=O)[C@H](NC(=O)[C@@H](Cc2ccccc2)N(C)C(=O)OC(C)(C)C)N=C(c2ccccc2)c2ccccc21 | – | > 1000 nM | –
CC(C)N1C(=O)[C@H](NC(=O)[C@@H](Cc2ccccc2OC(F)(F)F)NC(=O)OC(C)(C)C)CCc2ccccc21 | 18% | 35 nM | inhibition in vivo at 2 mg/kg [9]: 100%; inhibition in vivo at 2 mg/kg [10]: 100%; bioavailability [4]: 24%; Ki [11]: 40 nM; Cmax [5]: 300 nM; clearance [12]: 15 mL/min/kg; Activity [13]: 40%; bioavailability [14]: 9%; half-life [6]: 2.3 h; clearance [7]: 24 mL/min/kg; Activity [15]: 43%; half-life [16]: 4.2 h; Cmax [17]: 70 nM; inhibition in vivo at 2 mg/kg [18]: 93%; IC50 [8]: 3500 nM
CN1C(=O)[C@H](NC(=O)[C@@H](Cc2ccccc2)NCCC(C)(C)C)N=C(c2ccccc2)c2ccccc21 | – | > 1000 nM | –
CN1CCCC[C@@H](NC(=O)[C@@H](Cc2ccccc2)NC(=O)OC(C)(C)C)C1=O | – | > 1000 nM | –
CN1C(=O)[C@H](NC(=O)[C@H](N)Cc2ccccc2)N=C(c2ccccc2)c2ccccc21 | – | > 1000 nM | –
CN1C(=O)[C@H](NC(=O)[C@@H](Cc2cnc[nH]2)NC(=O)OC(C)(C)C)N=C(c2ccccc2)c2ccccc21 | – | > 1000 nM | –
CC(C)N1C(=O)[C@H](NC(=O)[C@@H](Cc2c(F)cccc2C(F)(F)F)NC(=O)OC(C)(C)C)CCc2ccccc21 | 43% | 32 nM | bioavailability [4]: 28%; Cmax [5]: 330 nM; half-life [6]: 2.5 h; clearance [7]: 32 mL/min/kg; inhibition at 10 µM [3]: 81%
CC(C)(C)OC(=O)N[C@@H](CN[C@@H]1CCc2ccccc2N(CC(F)(F)F)C1=O)Cc1ccccc1 | 79% | 885 nM | –
CC(C)(C)OC(=O)N[C@H](Cc1ccccc1)C(=O)N[C@@H]1CCc2ccccc2N(CC(F)(F)F)C1 | 40% | 145 nM | –
CN1C(=O)[C@H](NC(=O)[C@@H](Cc2ccccc2F)NC(=O)OC(C)(C)C)N=C(c2ccccc2)c2ccccc21 | – | 87 nM | –
CN1C(=O)[C@H](NC(=O)[C@@H](Cc2ccccc2)NC(=O)C2CC2)N=C(c2ccccc2)c2ccccc21 | – | > 1000 nM | –
CC(C)N1C(=O)[C@H](NC(=O)[C@@H](Cc2cc(F)ccc2F)NC(=O)OC(C)(C)C)CCc2ccccc21 | 6% | 23 nM | inhibition at 10 µM [3]: 24%
CN1C(=O)[C@H](NC(=O)[C@@H](Cc2ccccc2)NC(=O)C23CC4CC(CC(C4)C2)C3)N=C(c2ccccc2)c2ccccc21 | – | 420 nM | –

From ChEMBL document CHEMBL1140675, “Discovery of a novel class of benzazepinone Na(v)1.7 blockers: potential treatments for neuropathic pain” (Bioorg Med Chem Lett, 2007)
